The list is not random: actives were taken first. Their share in the collection is about 2.4%.
UBC9 SUMO inh: inhibitors of in vitro SUMOylation cascade, primary screen, biochemical, HTRF, uHTS | hit rate 0.36% among 290,000 | HTRF SUMOylation assay, SAE1/SAE2 + UBC9 | inhibition, % at 35 µM; in the data active = inhibition above about 50%, passing the limit was not always enough
Target sequence (P63279 whole entry, looked up): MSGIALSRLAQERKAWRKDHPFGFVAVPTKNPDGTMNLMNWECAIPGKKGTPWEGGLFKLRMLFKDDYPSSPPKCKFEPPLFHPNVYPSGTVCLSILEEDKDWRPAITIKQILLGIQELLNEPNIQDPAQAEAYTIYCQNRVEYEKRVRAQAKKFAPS
PfGluPho inh: PfG6PD enzyme inhibitors, primary screen, biochemical, fluorescence intensity, uHTS. PfGluPho enzyme, NADPH resazurin-diaphorase fluorescence. inhibition, % at 20 µM. hit rate 0.78% among 350,000;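 active = inhibition reaching at least a set limit at 20 µM in the primary screen, cut at about 59% in these data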
HKDC1 inhibitor: HKDC1 hexokinase inhibitors, primary screen, biochemical, fluorescence, uHTS; inhibition, % at 20 µM; Q2TB90; hit rate 0.16% among 340,000; recombinant HKDC1, G6PDH/diaphorase resazurin coupled fluorescence;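 active = inhibition above about 35% when tested at 20 µM, limit read from the data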
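Material: recombinant HKDC1 hexokinase; Amount: HKDC1 at 5 µg/mL; Medium: Tris pH 8.0 buffer with MgCl2, Tween-20, BSA, BME; Schedule: 90 min reaction incubation at room temperature, dark; Technique: coupled resazurin fluorescence, excitation 525 nm, emission 613 nm.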
APOBEC3G inh: APOBEC3G DNA deaminase inhibitors, primary screen, biochemical, fluorescence, single-stranded DNA substrate, uHTS. hit rate 0.28% among 330,000. DNA dC->dU-editing enzyme APOBEC-3G (Homo sapiens), Q9HC16. inhibition, % at 20 µM. recombinant A3G, ssDNA deamination FAM/TAMRA fluorescence;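 active = inhibition of at least 40% at 20 µM, with no more than 30% in the related APOBEC3A deaminase screen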
APOBEC3A inh: APOBEC3A ssDNA deaminase inhibitors, primary screen, selectivity assay for APOBEC3G inhibitor project, biochemical, FAM/TAMRA oligo cleavage fluorescence; DNA dC->dU-editing enzyme APOBEC-3A (Homo sapiens), P31941; recombinant A3A, FAM/TAMRA ssDNA deamination fluorescence; inhibition, % at 20 µM; hit rate 0.41% among 330,000;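 active = at least 40% inhibition at 20 µM here, with at most 30% in a related deaminase screen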
Target sequence (P31941 whole entry, looked up): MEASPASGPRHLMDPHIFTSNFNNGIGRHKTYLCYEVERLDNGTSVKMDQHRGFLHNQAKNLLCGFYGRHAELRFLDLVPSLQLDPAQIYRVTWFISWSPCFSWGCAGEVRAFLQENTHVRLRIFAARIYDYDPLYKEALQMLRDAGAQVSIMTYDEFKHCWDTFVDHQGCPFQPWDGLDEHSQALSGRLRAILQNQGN
PfM18AAP inh-1: PfM18AAP inhibitors, malaria aminopeptidase, primary screen, biochemical, QFRET, recombinant enzyme; inhibition, % at 7.35 µM; hit rate 1.2% among 290,000; M18 aspartyl aminopeptidase (Plasmodium falciparum 3D7); H-Glu-NHMec fluorogenic cleavage;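 active = inhibition above the campaign mean inhibition over all tested compounds plus 3 SD, cut at about 28% in these data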
PfM18AAP inh-2: PfM18AAP inhibitors, malaria aminopeptidase, confirmation, biochemical, QFRET, recombinant enzyme, triplicate; shares compounds with PfM18AAP inh-1; H-Glu-NHMec fluorogenic cleavage; AID 2170, 2009; inhibition, % at 7.35 µM; hit rate 28% among 2,400;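 active = mean inhibition over replicate wells above the hit cutoff set for the earlier primary screen, cut at about 29% in these data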
CTSL1 counter: cathepsin L1 inhibitors, retest, confirmation, counter-screen for PFM18AAP inhibitor project, biochemical, QFRET, triplicate. purified cathepsin L1, Z-Leu-Arg-MCA fluorescence. AID 2178, 2009. 2,400 tested, under 10 active. inhibition, % at 5.96 µM. shares compounds with PfM18AAP inh-1;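 active = average inhibition across replicates above the hit cutoff set in the earlier primary screen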
Target sequence (P07711 whole entry, looked up): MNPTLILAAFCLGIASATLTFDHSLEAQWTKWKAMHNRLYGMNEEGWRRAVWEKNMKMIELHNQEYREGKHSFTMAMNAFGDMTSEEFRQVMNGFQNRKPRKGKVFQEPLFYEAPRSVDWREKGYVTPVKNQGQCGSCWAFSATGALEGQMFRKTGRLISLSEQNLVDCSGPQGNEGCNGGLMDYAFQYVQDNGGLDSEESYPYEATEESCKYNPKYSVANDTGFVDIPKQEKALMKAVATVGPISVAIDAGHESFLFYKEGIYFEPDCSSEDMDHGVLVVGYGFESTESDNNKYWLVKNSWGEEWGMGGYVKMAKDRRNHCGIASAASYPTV
Each line names hits and unclear results; the compound was inactive in the other large screens (follow-up assays come after a bar, where shown).

Oc1ccc(/C=N/N=C/c2ccc(O)c(O)c2)cc1O	PfM18AAP inh-1 80.6 | PfM18AAP inh-2 76.3 | CTSL1 counter inactive
Cc1ccc(C(=O)C(C)OC(=O)c2cc3cc([N+](=O)[O-])ccc3oc2=O)cc1 (stereo not given)	none
C#CCOCCOCCOCCNc1nc(N2CCN(C(=O)[C@H]([C@@H](C)CC)n3cc([C@@H](N)CC(C)C)nn3)CC2)nc(N2CCN(C(=O)[C@H](Cc3cc4ccccc4[nH]3)n3cc([C@@H](N)Cc4ccc(O)cc4)nn3)CC2)n1	none
CC1(C)CC(NC(=S)Nc2ccc([N+](=O)[O-])cc2)CC(C)(C)N1	none
COc1ccc2c(c1)Sc1ccccc1N2CCN(C)C	none
O=C(NNc1ccc([N+](=O)[O-])cc1[N+](=O)[O-])c1ccco1	none
Fc1ccc(Cn2nnnc2CN2CCc3ccccc3C2)cc1	none
Nc1ccc([N+](=O)[O-])cc1C(=O)NNC(=O)c1ccco1	PfM18AAP inh-1 33 | PfM18AAP inh-2 inactive | CTSL1 counter inactive
CCN(CC)S(=O)(=O)c1ccc2oc(SCC(=O)NC3CC3)nc2c1	PfM18AAP inh-1 32.0 | PfM18AAP inh-2 inactive | CTSL1 counter inactive
COC(=O)c1ccc(NC(=O)CCN2C(=O)C3CC=CCC3C2=O)cc1 (stereo not given)	none (no result: UBC9 SUMO inh, PfM18AAP inh-1)
N/C(=N\OC(=O)Cc1ccc([N+](=O)[O-])cc1)c1cccc(Br)c1	none
O=[N+]([O-])c1cc(Br)c(O)c(/C=N/Nc2nnnn2-c2cccc3ccccc23)c1	PfM18AAP inh-1 38.4 | PfM18AAP inh-2 inactive | CTSL1 counter inactive
CC1=C(C)C(C)=C(C#N)C(=C(C#N)C#N)N1	none
O=C(CSc1ccc(Cl)cc1)Nn1cnnc1	PfM18AAP inh-1 39.8 | PfM18AAP inh-2 51.8 | CTSL1 counter inactive
O=C1Nc2ccccc2SC1c1ccccc1 (stereo not given)	none (no result: APOBEC3G inh, APOBEC3A inh)
CN(C(=O)c1ccno1)c1nnc(-c2cnccn2)s1	none
O=C(c1ccccc1)n1ccn(-c2ccccc2)c1=S	none
CC(C)Nc1nc(NC(C)C)nc(Nn2cnnc2)n1	none
CN(CC(=O)Nn1cnnc1)S(=O)(=O)c1cc(Cl)ccc1Cl	PfM18AAP inh-1 43.7 | PfM18AAP inh-2 44.9 | CTSL1 counter inactive
Cc1cc(C)cc(OCC(=O)Nc2nc(-c3cccnc3)cs2)c1	PfM18AAP inh-1 44.4 | PfM18AAP inh-2 inactive | CTSL1 counter inactive
O=C(Nc1ccc2c(c1)OCO2)NC1(C(F)(F)F)Oc2ccccc2O1	PfM18AAP inh-1 57.2 | PfM18AAP inh-2 inactive | CTSL1 counter inactive
Oc1c(/C=N/c2ncn[nH]2)ccc2ccccc12	PfM18AAP inh-1 63.7 | PfM18AAP inh-2 52.1 | CTSL1 counter inactive
O=C(Oc1ccccc1O)c1cccc2ccccc12	PfM18AAP inh-1 61.3 (no result: PfGluPho inh, HKDC1 inhibitor) | PfM18AAP inh-2 inactive | CTSL1 counter inactive
O=c1oc2ccccc2c2oc3cc(O)c(O)cc3c12	PfM18AAP inh-1 68.4 | PfM18AAP inh-2 73.8 | CTSL1 counter inactive
COc1ccc(CN(CCN(C)C)c2ccccn2)cc1	none
c1ccc(Cn2ncc3c(N4CCN(C(c5ccccc5)c5ccccc5)CC4)ncnc32)cc1	none
COc1ccc(S(=O)(=O)Nc2ccc(O)c(Sc3ncn[nH]3)c2)cc1	PfM18AAP inh-1 53.9 | PfM18AAP inh-2 40.5 | CTSL1 counter inactive
O=C(Cn1nnc(-c2ccccc2)n1)N=Nc1c(O)[nH]c2ccccc12	none
COc1cccc(NC(=S)Nc2cccc3ccccc23)c1	none
Cc1ccc(OCc2nnc(NC(=O)c3ccco3)s2)cc1	none
Cc1c(C(=O)Nc2c(N)nc(SCC(=O)NCC3CCCO3)[nH]c2=O)cccc1[N+](=O)[O-] (stereo not given)	none
COC(=O)CN(n1cnnc1)S(=O)(=O)c1ccccc1	PfM18AAP inh-1 77.5 | PfM18AAP inh-2 84.6 | CTSL1 counter inactive
O=S(=O)(c1ccccc1)N1CCN=C1SCc1ccc(Cl)c(Cl)c1	none
COc1ccc(N(CC(=O)N/N=C/c2cccnc2)S(=O)(=O)c2ccccc2)c(OC)c1	none
CC1(C)C2([N+](=O)[O-])CN3CC1([N+](=O)[O-])CN(C2)C3c1ccc(O)c(O)c1 (stereo not given)	PfM18AAP inh-1 77.0 | PfM18AAP inh-2 84.2 | CTSL1 counter inactive
COC(=O)c1nc(NNC(=O)c2ccccc2)sc1-c1ccccc1	PfM18AAP inh-1 46.2 | PfM18AAP inh-2 inactive | CTSL1 counter inactive
COc1ccc(/C=C2\SC(=O)N(CC(=O)NN3CCN(C)CC3)C2=O)cc1OC	PfM18AAP inh-1 37.2 | PfM18AAP inh-2 inactive | CTSL1 counter inactive
Oc1c(C(c2ccc(F)cc2)N2CCc3ccccc3C2)sc2ncnn12 (stereo not given)	PfM18AAP inh-1 53 | PfM18AAP inh-2 inactive | CTSL1 counter inactive
Cc1ccccc1NC(=O)NNC(=O)c1ccc2ccccc2c1O	PfM18AAP inh-1 33.6 | PfM18AAP inh-2 inactive | CTSL1 counter inactive
CCOc1ccc(NC(=S)Nc2cccc3ccccc23)cc1	none
Cn1c(-c2cccc3ccccc23)n[nH]c1=S	PfM18AAP inh-1 37 | PfM18AAP inh-2 inactive | CTSL1 counter inactive
CCN1C(=O)[C@H]2[C@@H](c3ccc(OC)cc3)N3C(=O)CN(Cc4ccccc4)C(=O)[C@@]3(Cc3ccccc3)[C@H]2C1=O	none
C/C(CC(=O)Nc1ccccc1C#N)=N\NC(=O)c1ccncc1	PfM18AAP inh-1 36.9 | PfM18AAP inh-2 inactive | CTSL1 counter inactive
COCCNC(=S)NNc1cccc(C(=O)O)c1	none
NNc1nnc2c3cc(F)ccc3n(CCc3ccccc3)c2n1	PfM18AAP inh-1 44 | PfM18AAP inh-2 inactive | CTSL1 counter inactive
CN(C)C(=O)CSc1nc2cc(S(=O)(=O)N3CCOCC3)ccc2o1	none (no result: UBC9 SUMO inh, PfM18AAP inh-1)
Cc1ccc(C(c2sc3ncnn3c2O)N2CCC(C)CC2)cc1 (stereo not given)	PfM18AAP inh-1 56 | PfM18AAP inh-2 inactive | CTSL1 counter inactive
COc1ccc(NC(=O)NNC(=O)CCc2ccc(O)c(O)c2)cc1OC	PfM18AAP inh-1 81.8 | PfM18AAP inh-2 61.5 | CTSL1 counter inactive
N#Cc1cc(-c2ccccc2)nc(NN)n1	PfM18AAP inh-1 42.6 | PfM18AAP inh-2 30.6 | CTSL1 counter inactive
COc1ccc(/C=C/C(=O)Nn2cnnc2)cc1	PfM18AAP inh-1 80.5 | PfM18AAP inh-2 70.9 | CTSL1 counter inactive
O=C(/C=C/c1ccccc1)Nc1ncn[nH]1	PfM18AAP inh-1 44.6 | PfM18AAP inh-2 47.5 | CTSL1 counter inactive

Screening data (PubChem)
